Laboratory results published in publication PMC11203390 (Molecular Therapy. Nucleic Acids, 2024).

Key:
[1] = target: Integrin α2 (ITGA2) (Homo sapiens, UniProt P17301); test: Direct ELISA on HE25-coated plates, ITGA2; assay type: binding; settings: negative control receptor
[2] = target: SARS-CoV-2 spike RBD (Severe acute respiratory syndrome coronavirus 2, UniProt P0DTC2)
[3] = tested on: siRNA; test: Electrophoretic mobility shift assay; assay type: binding; settings: pH 7
Outline: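 Negative-control siRNA mixed with peptide at 1:20–1:100 siRNA:peptide molar ratios in RNase-free water, then incubated 1 h at 4, 25, 37 or 50 °C to encapsulate. For competition, DSS, 8 M urea stock or 20% NaCl stock was added before or after encapsulation. Complexes were run in dye-free glycerol loading buffer (5% final) on 4% agarose gels stained with ethidium bromide.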

Integrin α2 (ITGA2), sequence (P17301 30-1132 limits assumed): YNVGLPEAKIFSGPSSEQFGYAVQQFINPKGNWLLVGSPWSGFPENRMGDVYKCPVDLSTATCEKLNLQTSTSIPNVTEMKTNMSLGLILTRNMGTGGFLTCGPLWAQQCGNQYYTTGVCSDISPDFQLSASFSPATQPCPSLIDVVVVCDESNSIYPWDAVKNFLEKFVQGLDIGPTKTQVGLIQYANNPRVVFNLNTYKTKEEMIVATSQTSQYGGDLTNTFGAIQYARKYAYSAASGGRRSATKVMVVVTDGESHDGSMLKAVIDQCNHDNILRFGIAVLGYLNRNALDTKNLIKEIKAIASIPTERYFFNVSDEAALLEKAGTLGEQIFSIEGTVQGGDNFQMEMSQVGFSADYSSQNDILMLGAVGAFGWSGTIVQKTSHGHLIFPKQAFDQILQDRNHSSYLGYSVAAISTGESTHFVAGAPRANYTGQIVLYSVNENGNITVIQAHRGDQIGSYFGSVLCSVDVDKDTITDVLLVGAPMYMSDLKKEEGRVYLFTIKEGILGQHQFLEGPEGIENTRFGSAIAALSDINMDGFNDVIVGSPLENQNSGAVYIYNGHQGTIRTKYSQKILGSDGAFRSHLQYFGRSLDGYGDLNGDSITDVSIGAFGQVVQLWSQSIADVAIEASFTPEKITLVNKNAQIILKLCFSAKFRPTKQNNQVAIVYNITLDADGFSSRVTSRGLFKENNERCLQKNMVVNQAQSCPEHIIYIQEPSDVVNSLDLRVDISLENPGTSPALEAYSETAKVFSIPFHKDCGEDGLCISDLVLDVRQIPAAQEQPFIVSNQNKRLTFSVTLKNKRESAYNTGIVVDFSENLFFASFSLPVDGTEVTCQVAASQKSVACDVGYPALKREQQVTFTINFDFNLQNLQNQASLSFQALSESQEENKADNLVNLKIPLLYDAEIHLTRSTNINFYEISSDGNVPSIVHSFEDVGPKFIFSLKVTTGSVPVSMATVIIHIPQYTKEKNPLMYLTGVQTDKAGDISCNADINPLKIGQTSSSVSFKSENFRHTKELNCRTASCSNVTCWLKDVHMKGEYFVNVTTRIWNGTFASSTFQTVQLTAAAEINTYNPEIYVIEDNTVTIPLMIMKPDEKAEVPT

Substance: stearyl-HEHHEHHEHEHGFLGRVRVLRGDKW-amide [HE25]
- binding of ITGA2 to HE25 [1]: did not efficiently bind
- binding of spike RBD to HE25-coated plates [2]: recognized
- effect of DSS on binding and preformed complex ([3]; EMSA competition, 20 mg/mL DSS before or after encapsulation, 50°C, molar ratio 1:100): interfere with the binding and disassemble the preformed complex
- effect of urea on binding and preformed complex ([3]; EMSA competition, 1.6 M urea before or after encapsulation, 50°C, molar ratio 1:100): hindered initial binding but did not affect the ones formed
- effect of NaCl on binding and disassembly ([3]; EMSA competition, 4% NaCl before or after encapsulation, 50°C, molar ratio 1:100): no notable effect on either binding or disassembly
- effect of urea on binding ([3]; EMSA competition, urea, 4°C, molar ratio 1:100): not observed before encapsulation
- encapsulation efficiency at 50°C ([3]; EMSA, 50°C): significantly increases
